Columns and labels:
[1] = molecular target: T1, Adrenergic receptor alpha-1 (Rattus norvegicus, UniProt P15823+P23944+P43140); test: Affinity for alpha-1 adrenergic receptor in rat was determined by [3H]- prazosin binding assay
T1 sequence (P15823 whole entry): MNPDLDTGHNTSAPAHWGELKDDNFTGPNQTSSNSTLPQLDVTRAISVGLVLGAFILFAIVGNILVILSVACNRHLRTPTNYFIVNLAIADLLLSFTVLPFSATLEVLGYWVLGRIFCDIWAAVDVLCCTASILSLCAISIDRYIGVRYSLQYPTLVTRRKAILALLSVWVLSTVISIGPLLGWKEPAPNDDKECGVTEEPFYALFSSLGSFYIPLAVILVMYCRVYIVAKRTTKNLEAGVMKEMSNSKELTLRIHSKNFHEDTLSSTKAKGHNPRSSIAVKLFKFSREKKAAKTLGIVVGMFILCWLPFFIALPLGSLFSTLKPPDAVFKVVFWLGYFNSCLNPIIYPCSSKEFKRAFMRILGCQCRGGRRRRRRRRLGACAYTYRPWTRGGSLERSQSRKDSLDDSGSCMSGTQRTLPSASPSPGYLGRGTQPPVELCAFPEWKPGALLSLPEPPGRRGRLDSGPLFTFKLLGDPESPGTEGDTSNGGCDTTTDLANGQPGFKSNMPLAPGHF
T1 sequence (P23944 whole entry): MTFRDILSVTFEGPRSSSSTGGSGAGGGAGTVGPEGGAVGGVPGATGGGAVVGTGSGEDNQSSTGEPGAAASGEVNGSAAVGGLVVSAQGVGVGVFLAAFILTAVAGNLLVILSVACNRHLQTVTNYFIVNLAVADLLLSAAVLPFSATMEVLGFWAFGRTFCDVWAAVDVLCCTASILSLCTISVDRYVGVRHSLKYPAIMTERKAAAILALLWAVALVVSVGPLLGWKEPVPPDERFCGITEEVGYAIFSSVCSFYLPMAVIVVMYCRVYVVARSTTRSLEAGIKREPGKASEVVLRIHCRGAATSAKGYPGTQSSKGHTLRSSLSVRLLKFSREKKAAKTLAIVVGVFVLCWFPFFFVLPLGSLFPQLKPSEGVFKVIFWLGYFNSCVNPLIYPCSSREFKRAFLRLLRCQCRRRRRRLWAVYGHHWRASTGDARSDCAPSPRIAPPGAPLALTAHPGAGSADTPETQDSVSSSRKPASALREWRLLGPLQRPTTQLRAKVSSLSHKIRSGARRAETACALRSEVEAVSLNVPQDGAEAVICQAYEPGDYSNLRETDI
T1 sequence (P43140 whole entry): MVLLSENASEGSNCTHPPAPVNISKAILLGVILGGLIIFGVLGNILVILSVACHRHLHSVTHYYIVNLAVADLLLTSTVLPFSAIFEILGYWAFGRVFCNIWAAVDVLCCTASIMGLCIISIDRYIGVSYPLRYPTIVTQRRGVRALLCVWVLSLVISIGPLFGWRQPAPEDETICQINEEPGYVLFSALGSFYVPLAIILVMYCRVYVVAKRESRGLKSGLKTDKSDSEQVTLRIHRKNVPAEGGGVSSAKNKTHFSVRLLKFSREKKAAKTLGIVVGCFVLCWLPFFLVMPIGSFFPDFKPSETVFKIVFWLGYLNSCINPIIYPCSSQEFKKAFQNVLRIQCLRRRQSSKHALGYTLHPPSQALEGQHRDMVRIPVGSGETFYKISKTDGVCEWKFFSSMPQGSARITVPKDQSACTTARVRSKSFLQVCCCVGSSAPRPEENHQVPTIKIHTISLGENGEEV
In short: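 Rat cortex membranes (sucrose/Tris homogenate, washed three times in 140 mM NaCl/5 mM MgCl2/50 mM Tris-HCl pH 7.4) incubated with 0.8 nM [3H]prazosin for 60 min at room temperature. Test compounds at nine concentrations in duplicate, 1% DMSO final. Nonspecific binding defined with phentolamine. Reaction stopped by filtration through GF/B filters, then scintillation counting. IC50 from a sigmoidal fit.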

[2] = molecular target: Glutamate NMDA receptor; Grin1/Grin2b (Rattus norvegicus, UniProt P35439+Q00960); test: In vitro inhibitory concentration against NMDA responses at NR1A/2B receptors expressed in Xenopus oocytes; format: functional, cell-based, Oocyte
In short: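 Two-electrode voltage clamp of oocytes expressing cloned NR1A/2B, held at -70 mV in Ca2+-free Ringer (BaCl2 1.8 mM, Hepes 5 mM, pH 7.4). Drugs in DMSO (0.1–1% final) applied by bath perfusion. IC50 from partial 3–5-point concentration-inhibition curves fitted with residual minimum fixed at 0.15. Mean ± SE.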

[3] = molecular target: Glutamate NMDA receptor; Grin1/Grin2c (Rattus norvegicus, UniProt P35439+Q00961); test: In vitro inhibitory concentration against NMDA responses at NR1A/2C receptors expressed in Xenopus oocytes; format: functional, cell-based, Oocyte
[4] = molecular target: Glutamate NMDA receptor; Grin1/Grin2a (Rattus norvegicus, UniProt P35439+Q00959); test: In vitro inhibitory concentration against NMDA responses at cloned NR1A/2A receptors expressed in Xenopus oocytes; format: functional, cell-based, Oocyte
Rattus = test: Inhibition of voltage -gated K+ currents was measured by whole cell voltage clamp recordings from dissociated rat superior cervical ganglion neurons at 10 uM; format: functional
In short: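 SCG neurons from 1–4-day-old rat pups, recorded 24–48 h after plating. Whole-cell clamp held at -60 mV; 30-ms steps to +50 mV. Bath solution Hepes/glucose pH 7.4; pipette solution KCl/K-aspartate/EGTA pH 7.3. Compound diluted from 10 mM DMSO stock and applied by local perfusion after control responses. Result given as percent inhibition of sustained K+ current.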

Mus musculus = organism: Mus musculus; test: ED50 value was calculated by mouse electric shock assay (MES).; format: functional
In short: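 Anticonvulsant testing in mice by maximal electroshock. Compounds dissolved in 0.05 M Tris and given iv. Seizure protection tested at peak activity, 2 min after dosing.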

Glutamate NMDA receptor; Grin1/Grin2b, sequence (Q00960 whole entry, other chains not shown, the tested form may be a part): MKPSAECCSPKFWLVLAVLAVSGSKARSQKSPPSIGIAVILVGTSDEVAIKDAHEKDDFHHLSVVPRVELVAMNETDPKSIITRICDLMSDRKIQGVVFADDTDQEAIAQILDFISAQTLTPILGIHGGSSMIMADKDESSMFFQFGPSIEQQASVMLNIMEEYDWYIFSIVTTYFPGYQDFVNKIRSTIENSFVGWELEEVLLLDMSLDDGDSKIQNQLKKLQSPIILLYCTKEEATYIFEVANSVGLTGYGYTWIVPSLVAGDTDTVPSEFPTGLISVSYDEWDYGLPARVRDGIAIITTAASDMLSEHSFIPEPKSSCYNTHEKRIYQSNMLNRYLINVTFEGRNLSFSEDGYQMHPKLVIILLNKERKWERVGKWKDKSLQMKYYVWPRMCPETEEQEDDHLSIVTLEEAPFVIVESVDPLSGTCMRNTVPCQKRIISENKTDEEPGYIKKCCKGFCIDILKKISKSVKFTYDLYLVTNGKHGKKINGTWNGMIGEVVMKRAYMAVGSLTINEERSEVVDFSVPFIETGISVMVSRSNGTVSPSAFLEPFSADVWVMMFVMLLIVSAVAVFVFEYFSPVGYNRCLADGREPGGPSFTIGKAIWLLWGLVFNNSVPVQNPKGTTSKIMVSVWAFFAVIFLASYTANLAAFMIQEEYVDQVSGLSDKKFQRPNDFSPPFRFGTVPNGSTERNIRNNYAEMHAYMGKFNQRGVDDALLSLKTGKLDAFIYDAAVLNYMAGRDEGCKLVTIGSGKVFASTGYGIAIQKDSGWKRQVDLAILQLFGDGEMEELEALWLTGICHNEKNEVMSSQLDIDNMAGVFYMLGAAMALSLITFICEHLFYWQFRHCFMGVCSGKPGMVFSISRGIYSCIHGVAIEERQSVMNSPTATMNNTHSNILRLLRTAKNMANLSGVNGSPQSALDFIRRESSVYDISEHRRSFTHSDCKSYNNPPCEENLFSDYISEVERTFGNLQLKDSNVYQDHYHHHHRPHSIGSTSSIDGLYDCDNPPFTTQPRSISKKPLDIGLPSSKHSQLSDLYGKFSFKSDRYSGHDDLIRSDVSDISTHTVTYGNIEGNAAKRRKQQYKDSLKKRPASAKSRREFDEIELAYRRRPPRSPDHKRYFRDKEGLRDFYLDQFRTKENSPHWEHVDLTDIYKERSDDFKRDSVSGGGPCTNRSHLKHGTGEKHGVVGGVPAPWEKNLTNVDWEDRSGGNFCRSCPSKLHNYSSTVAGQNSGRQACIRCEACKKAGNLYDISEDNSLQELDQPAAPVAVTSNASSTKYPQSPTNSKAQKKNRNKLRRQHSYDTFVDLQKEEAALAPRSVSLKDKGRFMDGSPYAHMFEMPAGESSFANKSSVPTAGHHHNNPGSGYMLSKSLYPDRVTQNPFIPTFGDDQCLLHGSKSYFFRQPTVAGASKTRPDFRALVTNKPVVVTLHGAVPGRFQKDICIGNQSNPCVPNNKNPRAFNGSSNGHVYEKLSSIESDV
Glutamate NMDA receptor; Grin1/Grin2c, sequence (Q00961 whole entry, other chains not shown): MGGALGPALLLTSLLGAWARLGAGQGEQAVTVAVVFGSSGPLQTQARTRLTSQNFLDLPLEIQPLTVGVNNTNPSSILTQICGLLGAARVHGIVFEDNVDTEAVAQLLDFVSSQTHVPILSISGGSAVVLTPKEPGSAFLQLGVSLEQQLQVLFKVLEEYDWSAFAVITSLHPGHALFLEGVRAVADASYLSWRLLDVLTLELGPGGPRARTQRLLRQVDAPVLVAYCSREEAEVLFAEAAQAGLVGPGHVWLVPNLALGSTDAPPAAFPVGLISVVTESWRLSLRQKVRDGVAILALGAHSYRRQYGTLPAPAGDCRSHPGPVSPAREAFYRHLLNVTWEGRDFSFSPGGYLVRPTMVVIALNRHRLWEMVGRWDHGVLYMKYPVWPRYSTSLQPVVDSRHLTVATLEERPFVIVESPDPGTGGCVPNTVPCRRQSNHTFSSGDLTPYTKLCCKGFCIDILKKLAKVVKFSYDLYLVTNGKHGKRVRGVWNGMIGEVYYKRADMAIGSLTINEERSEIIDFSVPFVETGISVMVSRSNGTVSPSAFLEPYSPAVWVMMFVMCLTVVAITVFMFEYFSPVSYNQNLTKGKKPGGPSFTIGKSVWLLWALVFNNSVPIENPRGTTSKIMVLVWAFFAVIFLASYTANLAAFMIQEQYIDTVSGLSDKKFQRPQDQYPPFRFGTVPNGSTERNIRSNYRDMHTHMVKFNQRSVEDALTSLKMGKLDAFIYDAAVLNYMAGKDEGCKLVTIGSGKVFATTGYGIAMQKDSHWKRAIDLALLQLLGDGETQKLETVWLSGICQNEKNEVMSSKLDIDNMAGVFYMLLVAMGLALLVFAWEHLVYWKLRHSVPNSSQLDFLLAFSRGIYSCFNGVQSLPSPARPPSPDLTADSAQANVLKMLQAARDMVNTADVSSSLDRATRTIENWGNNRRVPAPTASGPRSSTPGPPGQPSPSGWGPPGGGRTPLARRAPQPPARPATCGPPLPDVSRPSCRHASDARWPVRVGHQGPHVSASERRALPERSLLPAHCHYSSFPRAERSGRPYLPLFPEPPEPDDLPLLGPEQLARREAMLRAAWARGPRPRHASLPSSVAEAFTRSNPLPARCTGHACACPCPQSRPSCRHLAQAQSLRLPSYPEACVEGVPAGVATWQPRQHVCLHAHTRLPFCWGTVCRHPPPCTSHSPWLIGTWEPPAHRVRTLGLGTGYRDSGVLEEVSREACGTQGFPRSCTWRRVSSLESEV
Glutamate NMDA receptor; Grin1/Grin2a, sequence (Q00959 whole entry, other chains not shown): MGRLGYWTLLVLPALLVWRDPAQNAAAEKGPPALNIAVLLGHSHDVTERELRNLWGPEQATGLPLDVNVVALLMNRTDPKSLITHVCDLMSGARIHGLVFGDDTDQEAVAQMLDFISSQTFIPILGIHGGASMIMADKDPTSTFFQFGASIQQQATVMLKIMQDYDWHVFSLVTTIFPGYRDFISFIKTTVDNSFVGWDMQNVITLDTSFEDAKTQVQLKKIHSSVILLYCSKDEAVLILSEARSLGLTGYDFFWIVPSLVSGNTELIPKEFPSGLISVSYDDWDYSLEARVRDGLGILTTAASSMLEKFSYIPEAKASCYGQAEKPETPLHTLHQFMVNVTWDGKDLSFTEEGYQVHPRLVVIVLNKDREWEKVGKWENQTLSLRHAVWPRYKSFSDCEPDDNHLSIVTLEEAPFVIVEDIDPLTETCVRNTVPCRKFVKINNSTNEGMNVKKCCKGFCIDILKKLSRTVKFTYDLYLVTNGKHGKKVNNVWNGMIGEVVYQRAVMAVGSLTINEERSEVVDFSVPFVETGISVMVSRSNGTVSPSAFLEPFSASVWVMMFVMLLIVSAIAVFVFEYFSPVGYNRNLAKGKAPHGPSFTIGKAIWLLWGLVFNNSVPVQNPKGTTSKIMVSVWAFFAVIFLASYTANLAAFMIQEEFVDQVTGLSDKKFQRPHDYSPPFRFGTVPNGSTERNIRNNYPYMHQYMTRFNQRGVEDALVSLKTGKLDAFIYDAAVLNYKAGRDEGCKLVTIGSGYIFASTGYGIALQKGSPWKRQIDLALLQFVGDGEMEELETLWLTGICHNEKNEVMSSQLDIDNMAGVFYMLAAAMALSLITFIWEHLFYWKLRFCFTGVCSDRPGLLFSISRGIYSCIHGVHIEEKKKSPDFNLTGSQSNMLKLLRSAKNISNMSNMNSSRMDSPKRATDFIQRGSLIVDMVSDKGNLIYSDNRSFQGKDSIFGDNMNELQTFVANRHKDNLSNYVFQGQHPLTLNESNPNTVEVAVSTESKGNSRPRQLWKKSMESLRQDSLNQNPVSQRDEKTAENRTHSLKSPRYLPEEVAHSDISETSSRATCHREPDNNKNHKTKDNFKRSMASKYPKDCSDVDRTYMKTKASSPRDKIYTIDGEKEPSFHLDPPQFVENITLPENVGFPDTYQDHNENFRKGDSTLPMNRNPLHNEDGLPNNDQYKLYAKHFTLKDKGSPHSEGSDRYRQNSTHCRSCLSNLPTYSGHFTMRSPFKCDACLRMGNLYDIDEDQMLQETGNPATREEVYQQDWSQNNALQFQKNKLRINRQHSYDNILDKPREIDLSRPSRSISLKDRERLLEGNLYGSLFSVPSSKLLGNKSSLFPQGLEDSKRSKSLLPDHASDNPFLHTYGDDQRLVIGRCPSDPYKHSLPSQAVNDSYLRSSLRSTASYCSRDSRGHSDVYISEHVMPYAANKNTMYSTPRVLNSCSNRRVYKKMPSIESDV

SMILES	IC50 [1] [µM]	IC50 [2] [µM]	IC50 [3] [µM]	IC50 [4] [µM]	inhibition at 10 µM (Rattus) [%]	ED50 (Mus musculus) [mg/kg]
OC(CN1CCC(Cc2ccc(F)cc2)CC1)c1ccc(Cl)cc1 (configuration not stated) [ELIPRODIL]	3.3	1.4	100	100	67	1
C[C@@H]([C@H](O)c1ccc(O)cc1)N1CCC(Cc2ccccc2)CC1 [(R,S)-IFENPRODIL]	0.22				54	7
c1ccc(CC2CCN(CCOc3ccccc3)CC2)cc1	0.82	0.63	> 100	> 100	65	2
Oc1ccc(OCCN2CCC(c3ccccc3)CC2)cc1		7.7	> 100	110		

More lines, in order of falling IC50 [2], values ahead:

IC50 [1] [µM]	IC50 [2] [µM]	IC50 [3] [µM]	IC50 [4] [µM]	SMILES	inhibition at 10 µM (Rattus) [%]	ED50 (Mus musculus) [mg/kg]
1.6	0.05	> 100	21	Oc1ccc(OCCN2CCC(Cc3ccc(F)cc3)CC2)cc1	53	3
27	0.043	> 100	> 100	Cc1ccc(CC2(O)CCN(CCOc3ccc(O)cc3)CC2)cc1	23	1.5
1.8	0.028	> 100	> 100	Cc1ccc(CC2CCN(CCOc3ccc(O)cc3)CC2)cc1	67	0.7
0.47	0.025	> 100	> 100	Oc1ccc(OCCN2CCC(Cc3ccccc3)CC2)cc1	46	2

— ChEMBL document CHEMBL1132328, “4-Hydroxy-1-[2-(4-hydroxyphenoxy)ethyl]-4-(4-methylbenzyl)piperidine: a novel, potent, and selective NR1/2B NMDA receptor antagonist” (J Med Chem, 1999)
